In brackets after ≈: the same amount, converted by molar mass.
Experiment: Thermodynamic solubility of the compound at pH 7.4 after 24 hrs by UPLC-MS analysis
Type: physicochemical
Details: buffer, read-out: Therm_solubility
Outline: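 10 mM DMSO stocks were dried down, redissolved in PBS pH 7.4 (maximum 2 mM), sonicated 1 h, then gently agitated ~24 h at 37 °C. Filtered through 0.7 µm glass fiber, diluted up to 40-fold in MeCN and quantified by UPLC-MS against standard curves (50 µM to 0.1 µM in DMSO).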

| SMILES | solubility thermodynamic at 24 h |
| --- | --- |
| CC(C)C[C@H]1NC(=O)[C@H]2CCCN2C(=O)[C@H](CCC(=O)N2CCCC2)NC(=O)[C@@H](CC(C)C)NC(=O)[C@@H](CC(C)C)NC(=O)[C@@H](CC(C)C)NC1=O | 560 µM (≈ 410 µg/mL) |
| CC(C)C[C@@H]1NC(=O)[C@@H](CC(C)C)NC(=O)[C@@H](CC(C)C)NC(=O)[C@@H](CC(C)C)NC(=O)[C@@H](CC(C)C)NC(=O)[C@H]2CCCN2C1=O | 240 µM (≈ 159 µg/mL) |
| COC(=O)CC[C@H]1NC(=O)[C@H]2CCCN2C(=O)[C@H](CC(C)C)NC(=O)[C@H](CC(C)C)NC(=O)[C@@H](CC(C)C)NC(=O)[C@H](CC(C)C)NC1=O | 710 µM (≈ 492 µg/mL) |
| CC(C)C[C@@H]1NC(=O)[C@@H](CC(C)C)NC(=O)[C@@H](CC(C)C)NC(=O)[C@@H](CCC(=O)N2CCCC2)NC(=O)[C@@H](CC(C)C)NC(=O)[C@H]2CCCN2C1=O | 450 µM (≈ 329 µg/mL) |
| CC(C)C[C@@H]1NC(=O)[C@@H](CCC(=O)N2CCCC2)NC(=O)[C@H](CC(C)C)NC(=O)[C@@H](CC(C)C)NC(=O)[C@H]2CCCN2C(=O)[C@H](CC(C)C)NC1=O | 580 µM (≈ 425 µg/mL) |
| CC(C)C[C@@H]1NC(=O)[C@@H](CC(C)C)NC(=O)[C@@H](CC(C)C)NC(=O)[C@@H](CC(C)C)NC(=O)[C@H]2CCCN2C(=O)[C@H](CCC(=O)N2CCCC2)NC1=O | 720 µM (≈ 527 µg/mL) |
| CC(C)C[C@@H]1NC(=O)[C@H](CCC(=O)N2CCCC2)NC(=O)[C@@H](CC(C)C)NC(=O)[C@@H](CC(C)C)NC(=O)[C@@H](CC(C)C)NC(=O)[C@H]2CCCN2C1=O | 510 µM (≈ 373 µg/mL) |
| CC(C)C[C@@H]1NC(=O)[C@@H](CCC(=O)N2CCCC2)NC(=O)[C@@H](CC(C)C)NC(=O)[C@@H](CC(C)C)NC(=O)[C@@H](CC(C)C)NC(=O)[C@H]2CCCN2C1=O | 550 µM (≈ 403 µg/mL) |
| CC(C)C[C@@H]1NC(=O)[C@@H](CC(C)C)NC(=O)[C@H](CC(C)C)NC(=O)[C@@H](CCC(=O)N(C)C)NC(=O)[C@H]2CCCN2C(=O)[C@H](CC(C)C)NC1=O | 1660 µM (≈ 1170 µg/mL) |
| CC(C)C[C@@H]1NC(=O)[C@@H](CC(C)C)NC(=O)[C@@H](CC(C)C)NC(=O)[C@@H](CCC(=O)N2CCCC2)NC(=O)[C@H]2CCCN2C(=O)[C@H](CC(C)C)NC1=O | 640 µM (≈ 468 µg/mL) |
| CC(C)C[C@@H]1NC(=O)[C@@H](CC(C)C)NC(=O)[C@H](CC(C)C)NC(=O)[C@@H](CC(=O)N(C)C)NC(=O)[C@H]2CCCN2C(=O)[C@H](CC(C)C)NC1=O | 1120 µM (≈ 775 µg/mL) |
| CC(C)C[C@@H]1NC(=O)[C@@H](CC(C)C)NC(=O)[C@H](CCC(=O)N2CCCC2)NC(=O)[C@@H](CC(C)C)NC(=O)[C@H]2CCCN2C(=O)[C@H](CC(C)C)NC1=O | 140 µM (≈ 102 µg/mL) |
| CC(C)C[C@@H]1NC(=O)[C@@H](CC(C)C)NC(=O)[C@@H](CC(C)C)NC(=O)[C@@H](CC(C)C)NC(=O)[C@@H](CCC(=O)N2CCCC2)NC(=O)[C@H]2CCCN2C1=O | 610 µM (≈ 447 µg/mL) |
| CC(C)C[C@@H]1NC(=O)[C@@H](CC(C)C)NC(=O)[C@H](CC(C)C)NC(=O)[C@@H](CCC(=O)N2CCCC2)NC(=O)[C@H]2CCCN2C(=O)[C@H](CC(C)C)NC1=O | 730 µM (≈ 534 µg/mL) |
| CC(C)C[C@@H]1NC(=O)[C@@H](CC(C)C)NC(=O)[C@@H](CCC(=O)N2CCCC2)NC(=O)[C@@H](CC(C)C)NC(=O)[C@@H](CC(C)C)NC(=O)[C@H]2CCCN2C1=O | 460 µM (≈ 337 µg/mL) |
| CC(C)C[C@@H]1NC(=O)[C@@H](CCC(=O)N2CCCC2)NC(=O)[C@@H](CC(C)C)NC(=O)[C@@H](CC(C)C)NC(=O)[C@H]2CCCN2C(=O)[C@H](CC(C)C)NC1=O | 580 µM (≈ 425 µg/mL) |
| CC(C)C[C@@H]1NC(=O)[C@@H](CC(C)C)NC(=O)[C@H](CC(C)C)NC(=O)[C@@H](CC(=O)N2CCCC2)NC(=O)[C@H]2CCCN2C(=O)[C@H](CC(C)C)NC1=O | 670 µM (≈ 481 µg/mL) |
| CC(C)C[C@@H]1NC(=O)[C@@H](CC(C)C)NC(=O)[C@H]2CCCN2C(=O)[C@H](CC(C)C)NC(=O)[C@H](CCC(=O)N2CCCC2)NC(=O)[C@@H](CC(C)C)NC1=O | 550 µM (≈ 403 µg/mL) |
| CC(C)C[C@@H]1NC(=O)[C@@H](CC(C)C)NC(=O)[C@H](CC(C)C)NC(=O)[C@@H](CC(C)C)NC(=O)[C@H]2CCCN2C(=O)[C@H](CCC(=O)N2CCCC2)NC1=O | 600 µM (≈ 439 µg/mL) |
| CC(C)C[C@@H]1NC(=O)[C@@H](CC(C)C)NC(=O)[C@H](CC(C)C)NC(=O)[C@@H](CC(C)C)NC(=O)[C@H]2CCCN2C(=O)[C@H](CC(C)C)NC1=O | 63 µM (≈ 41.8 µg/mL) |
| CC(C)C[C@@H]1NC(=O)[C@@H](CC(C)C)NC(=O)[C@@H](CC(C)C)NC(=O)[C@@H](CC(C)C)NC(=O)[C@H]2CCCN2C(=O)[C@H](CC(C)C)NC1=O | 16 µM (≈ 10.6 µg/mL) |
| CC(C)C[C@@H]1NC(=O)[C@@H](CC(C)C)NC(=O)[C@@H](CCC(=O)N2CCCC2)NC(=O)[C@@H](CC(C)C)NC(=O)[C@H]2CCCN2C(=O)[C@H](CC(C)C)NC1=O | 550 µM (≈ 403 µg/mL) |

Experiment: Apparent permeability of the compound after 15 hrs by UPLC-MS based PAMPA
Type: ADME
Details: PAMPA
Outline: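 Donor: 2 µM peptide in PBS pH 7.4 with 5% DMSO final. Acceptor: 5% DMSO in PBS. Membrane of 1% (w/v) soybean lecithin in n-dodecane. Incubated ~15 h at room temperature (exact time recorded) in a humidified sealed chamber. Donor and acceptor wells quantified by UPLC-MS in quadruplicate. Papp derived from %T (acceptor vs theoretical equilibrium) using membrane area 240 mm2.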

| SMILES | Papp at 15 h |
| --- | --- |
| CC(C)C[C@H]1NC(=O)[C@H]2CCCN2C(=O)[C@H](CCC(=O)N2CCCC2)NC(=O)[C@@H](CC(C)C)NC(=O)[C@@H](CC(C)C)NC(=O)[C@@H](CC(C)C)NC1=O | 1.5 ×10⁻⁶ cm/s |
| COC(=O)CC[C@H]1NC(=O)[C@H]2CCCN2C(=O)[C@H](CC(C)C)NC(=O)[C@H](CC(C)C)NC(=O)[C@@H](CC(C)C)NC(=O)[C@H](CC(C)C)NC1=O | 2 ×10⁻⁶ cm/s |
| CC(C)C[C@@H]1NC(=O)[C@@H](CC(C)C)NC(=O)[C@@H](CC(C)C)NC(=O)[C@@H](CCC(=O)N2CCCC2)NC(=O)[C@@H](CC(C)C)NC(=O)[C@H]2CCCN2C1=O | 1.1 ×10⁻⁶ cm/s |
| CC(C)C[C@@H]1NC(=O)[C@@H](CCC(=O)N2CCCC2)NC(=O)[C@H](CC(C)C)NC(=O)[C@@H](CC(C)C)NC(=O)[C@H]2CCCN2C(=O)[C@H](CC(C)C)NC1=O | 0.14 ×10⁻⁶ cm/s |
| CC(C)C[C@@H]1NC(=O)[C@@H](CC(C)C)NC(=O)[C@@H](CC(C)C)NC(=O)[C@@H](CC(C)C)NC(=O)[C@H]2CCCN2C(=O)[C@H](CCC(=O)N2CCCC2)NC1=O | 0.66 ×10⁻⁶ cm/s |
| CC(C)C[C@@H]1NC(=O)[C@H](CCC(=O)N2CCCC2)NC(=O)[C@@H](CC(C)C)NC(=O)[C@@H](CC(C)C)NC(=O)[C@@H](CC(C)C)NC(=O)[C@H]2CCCN2C1=O | 0.32 ×10⁻⁶ cm/s |
| CC(C)C[C@@H]1NC(=O)[C@@H](CCC(=O)N2CCCC2)NC(=O)[C@@H](CC(C)C)NC(=O)[C@@H](CC(C)C)NC(=O)[C@@H](CC(C)C)NC(=O)[C@H]2CCCN2C1=O | 0.13 ×10⁻⁶ cm/s |
| CC(C)C[C@@H]1NC(=O)[C@@H](CC(C)C)NC(=O)[C@H](CC(C)C)NC(=O)[C@@H](CCC(=O)N(C)C)NC(=O)[C@H]2CCCN2C(=O)[C@H](CC(C)C)NC1=O | 0.7 ×10⁻⁶ cm/s |
| CC(C)C[C@@H]1NC(=O)[C@@H](CC(C)C)NC(=O)[C@H](CC(C)C)NC(=O)[C@@H](CC(=O)N(C)C)NC(=O)[C@H]2CCCN2C(=O)[C@H](CC(C)C)NC1=O | 0.28 ×10⁻⁶ cm/s |
| CC(C)C[C@@H]1NC(=O)[C@@H](CC(C)C)NC(=O)[C@H](CCC(=O)N2CCCC2)NC(=O)[C@@H](CC(C)C)NC(=O)[C@H]2CCCN2C(=O)[C@H](CC(C)C)NC1=O | 0.23 ×10⁻⁶ cm/s |
| CC(C)C[C@@H]1NC(=O)[C@@H](CC(C)C)NC(=O)[C@@H](CCC(=O)N2CCCC2)NC(=O)[C@@H](CC(C)C)NC(=O)[C@@H](CC(C)C)NC(=O)[C@H]2CCCN2C1=O | 1.3 ×10⁻⁶ cm/s |
| CC(C)C[C@@H]1NC(=O)[C@@H](CCC(=O)N2CCCC2)NC(=O)[C@@H](CC(C)C)NC(=O)[C@@H](CC(C)C)NC(=O)[C@H]2CCCN2C(=O)[C@H](CC(C)C)NC1=O | 0.3 ×10⁻⁶ cm/s |
| CC(C)C[C@@H]1NC(=O)[C@@H](CC(C)C)NC(=O)[C@H](CC(C)C)NC(=O)[C@@H](CC(=O)N2CCCC2)NC(=O)[C@H]2CCCN2C(=O)[C@H](CC(C)C)NC1=O | 0.56 ×10⁻⁶ cm/s |
| CC(C)C[C@@H]1NC(=O)[C@@H](CC(C)C)NC(=O)[C@H]2CCCN2C(=O)[C@H](CC(C)C)NC(=O)[C@H](CCC(=O)N2CCCC2)NC(=O)[C@@H](CC(C)C)NC1=O | 0.28 ×10⁻⁶ cm/s |
| CC(C)C[C@@H]1NC(=O)[C@@H](CC(C)C)NC(=O)[C@H](CC(C)C)NC(=O)[C@@H](CC(C)C)NC(=O)[C@H]2CCCN2C(=O)[C@H](CCC(=O)N2CCCC2)NC1=O | 0.18 ×10⁻⁶ cm/s |
| CC(C)C[C@@H]1NC(=O)[C@@H](CC(C)C)NC(=O)[C@@H](CCC(=O)N2CCCC2)NC(=O)[C@@H](CC(C)C)NC(=O)[C@H]2CCCN2C(=O)[C@H](CC(C)C)NC1=O | 0.66 ×10⁻⁶ cm/s |

Same assay, conditions: pampa, 15 h

| SMILES | Papp |
| --- | --- |
| CC(C)C[C@@H]1NC(=O)[C@@H](CC(C)C)NC(=O)[C@@H](CC(C)C)NC(=O)[C@@H](CC(C)C)NC(=O)[C@@H](CC(C)C)NC(=O)[C@H]2CCCN2C1=O | 5.3 10^-6 cm/s |
| CC(C)C[C@@H]1NC(=O)[C@@H](CC(C)C)NC(=O)[C@@H](CC(C)C)NC(=O)[C@@H](CCC(=O)N2CCCC2)NC(=O)[C@H]2CCCN2C(=O)[C@H](CC(C)C)NC1=O | 1.7 10^-6 cm/s |
| CC(C)C[C@@H]1NC(=O)[C@@H](CC(C)C)NC(=O)[C@@H](CC(C)C)NC(=O)[C@@H](CC(C)C)NC(=O)[C@@H](CCC(=O)N2CCCC2)NC(=O)[C@H]2CCCN2C1=O | 0.56 10^-6 cm/s |
| CC(C)C[C@@H]1NC(=O)[C@@H](CC(C)C)NC(=O)[C@H](CC(C)C)NC(=O)[C@@H](CCC(=O)N2CCCC2)NC(=O)[C@H]2CCCN2C(=O)[C@H](CC(C)C)NC1=O | 1.5 10^-6 cm/s |
| CC(C)C[C@@H]1NC(=O)[C@@H](CC(C)C)NC(=O)[C@H](CC(C)C)NC(=O)[C@@H](CC(C)C)NC(=O)[C@H]2CCCN2C(=O)[C@H](CC(C)C)NC1=O | 8 10^-6 cm/s |
| CC(C)C[C@@H]1NC(=O)[C@@H](CC(C)C)NC(=O)[C@@H](CC(C)C)NC(=O)[C@@H](CC(C)C)NC(=O)[C@H]2CCCN2C(=O)[C@H](CC(C)C)NC1=O | 8.1 10^-6 cm/s |

Source: ChEMBL document CHEMBL5154792, “A New Amino Acid for Improving Permeability and Solubility in Macrocyclic Peptides through Side Chain-to-Backbone Hydrogen Bonding” (J Med Chem, 2022)
